ChEMBL document CHEMBL4043093, “2-Oxo-3, 4-dihydropyrimido[4, 5-d]pyrimidinyl derivatives as new irreversible pan fibroblast growth factor receptor (FGFR) inhibitors” (Eur J Med Chem, 2017)

Assays:
[1] = biological target: Serine/threonine-protein kinase Sgk2 (Homo sapiens) (UniProt Q9HBY8); test: Inhibition of wild-type human partial length SGK2 (L54 to C427 residues) expressed in HEK293 cells assessed as residual activity at 1000 nM after 30 mins by Kinomescan method relative to control; format: cell-based
[2] = biological target: Mitogen-activated protein kinase kinase kinase 3 (Homo sapiens) (UniProt Q99759); test: Inhibition of wild-type human partial length MAP3K3 (E320 to Y626 residues) expressed in HEK293 cells assessed as residual activity at 1000 nM after 30 mins by Kinomescan method relative to control; format: cell-based
[3] = tested on: Epidermal growth factor receptor (Homo sapiens), P00533 [G719S]; test: Inhibition of human partial length EGFR G719S mutant (R669 to V1011 residues) expressed in Escherichia coli BL21 assessed as residual activity at 1000 nM after 30 mins by Kinomescan method relative to control
Summary of the method: (§1)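 KINOMEscan binding panel of 456 kinases, with the test compound at a single concentration of 1 µM. Read-out is Percent Control.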

[4] = biological target: Serine/threonine-protein kinase PAK 4 (Homo sapiens) (UniProt O96013); test: Inhibition of wild-type human partial length PAK4 (Q144 to R438 residues) expressed in Escherichia coli BL21 assessed as residual activity at 1000 nM after 30 mins by Kinomescan method relative to control
[5] = biological target: Fibroblast growth factor receptor 1 (Homo sapiens, UniProt P11362); test: Inhibition of wild-type human partial length FGFR1 (P357 to V669 residues) expressed in Escherichia coli BL21 assessed as residual activity at 1000 nM after 30 mins by Kinomescan method relative to control
[6] = biological target: TGF-beta receptor type-2 (Homo sapiens) (UniProt P37173); test: Inhibition of wild-type human partial length TGFBR2 (I218 to K567 residues) expressed in Escherichia coli BL21 assessed as residual activity at 1000 nM after 30 mins by Kinomescan method relative to control
[7] = biological target: Ephrin type-A receptor 3 (Homo sapiens) (UniProt P29320); test: Inhibition of wild-type human partial length EPHA3 (D604 to K889 residues) expressed in Escherichia coli BL21 assessed as residual activity at 1000 nM after 30 mins by Kinomescan method relative to control
[8] = biological target: Mitogen-activated protein kinase 3 (Homo sapiens) (UniProt P27361); test: Inhibition of wild-type human full length ERK1 (M1 to P379 residues) expressed in Escherichia coli BL21 assessed as residual activity at 1000 nM after 30 mins by Kinomescan method relative to control
Summary of the method: (§2)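 Single-concentration screen at 1 µM across a 456-kinase KINOMEscan panel. The read-out is Percent Control for each kinase.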

[9] = biological target: Mitogen-activated protein kinase kinase kinase kinase 4 (Homo sapiens) (UniProt O95819); test: Inhibition of wild-type human partial length MAP4K4 (M1 to R310 residues) expressed in Escherichia coli BL21 assessed as residual activity at 1000 nM after 30 mins by Kinomescan method relative to control
[10] = biological target: Activin receptor type-1B (Homo sapiens) (UniProt P36896); test: Inhibition of wild-type human ACVR1B (S187 to I505 residues) expressed in Escherichia coli BL21 assessed as residual activity at 1000 nM after 30 mins by Kinomescan method relative to control
Summary of the method: (§3)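 Single-point screen at a fixed 1 µM, run within a 456-kinase DiscoveRx KINOMEscan panel. Each kinase's read-out is Percent Control, i.e. signal relative to a control without compound. Hits were scored by a Percent Control < 35 cut-off, and an S(35) selectivity score was calculated across the non-mutant kinases.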

[11] = biological target: Serine/threonine-protein kinase pim-2 (Homo sapiens) (UniProt Q9P1W9); test: Inhibition of wild-type human partial length PIM2 (M1 to E291 residues) expressed in Escherichia coli BL21 assessed as residual activity at 1000 nM after 30 mins by Kinomescan method relative to control
[12] = biological target: Mitogen-activated protein kinase kinase kinase 19 (Homo sapiens) (UniProt Q56UN5); test: Inhibition of wild-type human partial length YSK4 (T1019 to H1328 residues) expressed in HEK293 cells assessed as residual activity at 1000 nM after 30 mins by Kinomescan method relative to control; format: cell-based
[13] = biological target: cAMP-dependent protein kinase catalytic subunit PRKX (Homo sapiens) (UniProt P51817); test: Inhibition of wild-type human partial length PRKX (M1 to F358 residues) expressed in Escherichia coli BL21 assessed as residual activity at 1000 nM after 30 mins by Kinomescan method relative to control
[14] = biological target: Ephrin type-A receptor 2 (Homo sapiens) (UniProt P29317); test: Inhibition of wild-type human partial length EPHA2 (T593 to V891 residues) expressed in Escherichia coli BL21 assessed as residual activity at 1000 nM after 30 mins by Kinomescan method relative to control
[15] = tested on: Epidermal growth factor receptor (Homo sapiens), P00533 [L861Q]; test: Inhibition of human partial length EGFR L861Q mutant (R669 to V1011 residues) expressed in Escherichia coli BL21 assessed as residual activity at 1000 nM after 30 mins by Kinomescan method relative to control; summary of the method: as §1
[16] = tested on: Leucine-rich repeat serine/threonine-protein kinase 2 (Homo sapiens), Q5S007 [G2019S]; test: Inhibition of human partial length LRRK2 G2019S mutant (H970 to E2527 residues) expressed in HEK293 cells assessed as residual activity at 1000 nM after 30 mins by Kinomescan method relative to control; format: cell-based; summary of the method: as §1
[17] = tested on: Mast/stem cell growth factor receptor Kit (Homo sapiens), P10721 [L576P]; test: Inhibition of human partial length KIT L576P mutant (Y545 to D952 residues) expressed in Escherichia coli BL21 assessed as residual activity at 1000 nM after 30 mins by Kinomescan method relative to control; summary of the method: as §1
[18] = biological target: Maternal embryonic leucine zipper kinase (Homo sapiens) (UniProt Q14680); test: Inhibition of wild-type human full length MELK (M1 to V651 residues) expressed in Escherichia coli BL21 assessed as residual activity at 1000 nM after 30 mins by Kinomescan method relative to control; summary of the method: as §2
[19] = biological target: Serine/threonine-protein kinase TNNI3K (Homo sapiens) (UniProt Q59H18); test: Inhibition of wild-type human full length TNNI3K (M1 to S835 residues) expressed in Escherichia coli BL21 assessed as residual activity at 1000 nM after 30 mins by Kinomescan method relative to control
[20] = biological target: Phosphatidylinositol 3-kinase catalytic subunit type 3 (Homo sapiens) (UniProt Q8NEB9); test: Inhibition of wild-type human partial length VPS34 (S282 to H879 residues) expressed in HEK293 cells assessed as residual activity at 1000 nM after 30 mins by Kinomescan method relative to control; format: cell-based
[21] = biological target: Casein kinase I isoform epsilon (Homo sapiens) (UniProt P49674); test: Inhibition of wild-type human full length CSNK1E (M1 to K416 residues) expressed in Escherichia coli BL21 assessed as residual activity at 1000 nM after 30 mins by Kinomescan method relative to control; summary of the method: as §3

Phosphatidylinositol 3-kinase catalytic subunit type 3 (Homo sapiens), sequence (Q8NEB9 whole entry, the tested form may be a part, canonical isoform): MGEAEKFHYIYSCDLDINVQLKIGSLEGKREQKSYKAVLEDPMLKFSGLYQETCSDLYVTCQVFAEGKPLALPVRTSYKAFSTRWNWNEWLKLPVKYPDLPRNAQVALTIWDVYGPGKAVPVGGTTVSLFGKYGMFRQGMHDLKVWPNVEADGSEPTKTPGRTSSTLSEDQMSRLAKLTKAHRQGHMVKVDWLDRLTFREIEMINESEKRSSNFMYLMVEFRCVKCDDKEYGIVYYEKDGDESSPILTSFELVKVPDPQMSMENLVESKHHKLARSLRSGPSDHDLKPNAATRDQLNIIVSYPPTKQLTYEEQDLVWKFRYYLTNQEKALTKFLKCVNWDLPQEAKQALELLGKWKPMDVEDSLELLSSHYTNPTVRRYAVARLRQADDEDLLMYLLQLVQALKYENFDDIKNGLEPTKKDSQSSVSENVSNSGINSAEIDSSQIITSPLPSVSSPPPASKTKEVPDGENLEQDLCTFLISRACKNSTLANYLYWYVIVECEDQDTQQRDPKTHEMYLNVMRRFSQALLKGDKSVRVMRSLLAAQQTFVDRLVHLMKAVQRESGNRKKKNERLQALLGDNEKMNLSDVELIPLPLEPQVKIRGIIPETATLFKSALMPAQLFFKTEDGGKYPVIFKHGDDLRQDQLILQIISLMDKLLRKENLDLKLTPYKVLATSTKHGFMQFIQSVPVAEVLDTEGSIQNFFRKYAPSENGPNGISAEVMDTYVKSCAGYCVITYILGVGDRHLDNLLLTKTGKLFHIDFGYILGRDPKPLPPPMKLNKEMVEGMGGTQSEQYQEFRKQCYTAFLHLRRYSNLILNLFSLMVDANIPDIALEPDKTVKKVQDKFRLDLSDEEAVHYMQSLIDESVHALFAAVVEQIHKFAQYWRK
Mitogen-activated protein kinase kinase kinase 19 (Homo sapiens), sequence (Q56UN5 whole entry, the tested form may be a part): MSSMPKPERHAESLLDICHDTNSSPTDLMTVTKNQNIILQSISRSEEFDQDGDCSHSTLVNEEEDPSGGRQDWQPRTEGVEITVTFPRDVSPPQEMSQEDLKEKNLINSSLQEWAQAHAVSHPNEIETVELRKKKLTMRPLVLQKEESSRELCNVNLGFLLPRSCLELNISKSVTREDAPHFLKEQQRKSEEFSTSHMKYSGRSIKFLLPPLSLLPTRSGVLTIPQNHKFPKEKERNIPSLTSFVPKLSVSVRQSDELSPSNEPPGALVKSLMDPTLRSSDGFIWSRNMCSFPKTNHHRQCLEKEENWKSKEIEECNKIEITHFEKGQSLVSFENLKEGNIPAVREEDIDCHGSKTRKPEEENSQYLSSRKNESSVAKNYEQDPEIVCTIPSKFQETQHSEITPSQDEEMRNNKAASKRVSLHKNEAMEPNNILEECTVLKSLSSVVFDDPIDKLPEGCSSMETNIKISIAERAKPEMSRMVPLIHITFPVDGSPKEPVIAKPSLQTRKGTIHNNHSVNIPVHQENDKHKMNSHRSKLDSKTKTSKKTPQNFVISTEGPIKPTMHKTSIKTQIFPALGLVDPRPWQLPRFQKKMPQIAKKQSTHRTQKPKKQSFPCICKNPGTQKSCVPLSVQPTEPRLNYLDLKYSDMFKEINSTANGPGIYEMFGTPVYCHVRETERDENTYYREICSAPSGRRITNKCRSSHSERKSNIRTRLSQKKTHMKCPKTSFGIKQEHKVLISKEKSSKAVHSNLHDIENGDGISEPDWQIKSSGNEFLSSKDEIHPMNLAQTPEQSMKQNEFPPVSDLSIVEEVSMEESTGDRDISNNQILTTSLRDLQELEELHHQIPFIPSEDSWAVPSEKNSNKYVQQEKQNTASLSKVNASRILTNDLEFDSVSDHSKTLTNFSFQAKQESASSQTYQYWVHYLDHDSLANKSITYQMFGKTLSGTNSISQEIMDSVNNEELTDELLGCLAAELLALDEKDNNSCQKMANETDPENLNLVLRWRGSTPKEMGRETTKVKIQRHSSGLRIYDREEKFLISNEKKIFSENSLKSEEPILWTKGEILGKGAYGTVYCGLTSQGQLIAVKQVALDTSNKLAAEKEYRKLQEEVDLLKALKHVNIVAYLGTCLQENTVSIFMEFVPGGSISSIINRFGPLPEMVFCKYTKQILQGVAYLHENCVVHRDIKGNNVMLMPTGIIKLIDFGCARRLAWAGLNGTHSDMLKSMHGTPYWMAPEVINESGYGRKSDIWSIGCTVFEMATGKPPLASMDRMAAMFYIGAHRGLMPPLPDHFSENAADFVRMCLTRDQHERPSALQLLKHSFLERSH
Mitogen-activated protein kinase 3 (Homo sapiens), sequence (P27361 whole entry, the tested form may be a part): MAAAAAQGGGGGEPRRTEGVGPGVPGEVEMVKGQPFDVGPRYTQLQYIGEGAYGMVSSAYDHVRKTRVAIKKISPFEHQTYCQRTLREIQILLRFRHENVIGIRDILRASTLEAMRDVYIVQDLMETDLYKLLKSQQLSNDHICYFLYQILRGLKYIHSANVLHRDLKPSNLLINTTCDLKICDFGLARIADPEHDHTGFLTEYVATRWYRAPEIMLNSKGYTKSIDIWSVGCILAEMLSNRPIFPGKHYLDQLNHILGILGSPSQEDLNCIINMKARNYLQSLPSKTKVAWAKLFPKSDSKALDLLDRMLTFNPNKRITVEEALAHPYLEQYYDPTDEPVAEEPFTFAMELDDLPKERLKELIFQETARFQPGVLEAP
TGF-beta receptor type-2 (Homo sapiens), sequence (P37173 whole entry, the tested form may be a part): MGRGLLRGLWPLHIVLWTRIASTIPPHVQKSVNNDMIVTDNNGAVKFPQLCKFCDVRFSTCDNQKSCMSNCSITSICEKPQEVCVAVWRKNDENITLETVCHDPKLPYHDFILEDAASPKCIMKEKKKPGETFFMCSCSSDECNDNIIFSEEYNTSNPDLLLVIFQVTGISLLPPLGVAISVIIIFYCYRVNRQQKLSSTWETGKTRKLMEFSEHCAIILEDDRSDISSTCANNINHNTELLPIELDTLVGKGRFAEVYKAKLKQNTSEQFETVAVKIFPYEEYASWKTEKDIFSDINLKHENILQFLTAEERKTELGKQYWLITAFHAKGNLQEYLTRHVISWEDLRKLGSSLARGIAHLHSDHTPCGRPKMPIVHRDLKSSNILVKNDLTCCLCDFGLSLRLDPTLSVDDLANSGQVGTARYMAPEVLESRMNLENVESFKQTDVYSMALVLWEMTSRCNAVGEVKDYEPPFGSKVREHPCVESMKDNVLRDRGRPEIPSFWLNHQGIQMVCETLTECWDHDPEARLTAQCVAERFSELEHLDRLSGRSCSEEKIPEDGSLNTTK
Serine/threonine-protein kinase PAK 4 (Homo sapiens), sequence (O96013 whole entry, looked up, the tested form may be a part): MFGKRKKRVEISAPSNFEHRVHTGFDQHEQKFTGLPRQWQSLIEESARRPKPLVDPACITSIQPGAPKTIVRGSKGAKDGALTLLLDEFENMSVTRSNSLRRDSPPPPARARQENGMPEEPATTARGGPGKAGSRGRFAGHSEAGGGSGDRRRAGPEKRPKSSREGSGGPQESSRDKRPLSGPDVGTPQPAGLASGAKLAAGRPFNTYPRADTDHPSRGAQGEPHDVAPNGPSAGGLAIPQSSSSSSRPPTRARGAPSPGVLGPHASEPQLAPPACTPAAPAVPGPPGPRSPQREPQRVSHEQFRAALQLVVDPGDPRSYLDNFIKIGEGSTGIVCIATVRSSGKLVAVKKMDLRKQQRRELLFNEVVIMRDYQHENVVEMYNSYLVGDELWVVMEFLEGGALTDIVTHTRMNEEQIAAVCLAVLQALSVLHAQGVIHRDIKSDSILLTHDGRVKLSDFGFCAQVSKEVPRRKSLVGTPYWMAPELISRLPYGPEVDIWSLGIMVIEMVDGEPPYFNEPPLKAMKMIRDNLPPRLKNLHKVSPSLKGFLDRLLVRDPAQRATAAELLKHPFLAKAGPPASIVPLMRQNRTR
Serine/threonine-protein kinase TNNI3K (Homo sapiens), sequence (Q59H18 whole entry, the tested form may be a part): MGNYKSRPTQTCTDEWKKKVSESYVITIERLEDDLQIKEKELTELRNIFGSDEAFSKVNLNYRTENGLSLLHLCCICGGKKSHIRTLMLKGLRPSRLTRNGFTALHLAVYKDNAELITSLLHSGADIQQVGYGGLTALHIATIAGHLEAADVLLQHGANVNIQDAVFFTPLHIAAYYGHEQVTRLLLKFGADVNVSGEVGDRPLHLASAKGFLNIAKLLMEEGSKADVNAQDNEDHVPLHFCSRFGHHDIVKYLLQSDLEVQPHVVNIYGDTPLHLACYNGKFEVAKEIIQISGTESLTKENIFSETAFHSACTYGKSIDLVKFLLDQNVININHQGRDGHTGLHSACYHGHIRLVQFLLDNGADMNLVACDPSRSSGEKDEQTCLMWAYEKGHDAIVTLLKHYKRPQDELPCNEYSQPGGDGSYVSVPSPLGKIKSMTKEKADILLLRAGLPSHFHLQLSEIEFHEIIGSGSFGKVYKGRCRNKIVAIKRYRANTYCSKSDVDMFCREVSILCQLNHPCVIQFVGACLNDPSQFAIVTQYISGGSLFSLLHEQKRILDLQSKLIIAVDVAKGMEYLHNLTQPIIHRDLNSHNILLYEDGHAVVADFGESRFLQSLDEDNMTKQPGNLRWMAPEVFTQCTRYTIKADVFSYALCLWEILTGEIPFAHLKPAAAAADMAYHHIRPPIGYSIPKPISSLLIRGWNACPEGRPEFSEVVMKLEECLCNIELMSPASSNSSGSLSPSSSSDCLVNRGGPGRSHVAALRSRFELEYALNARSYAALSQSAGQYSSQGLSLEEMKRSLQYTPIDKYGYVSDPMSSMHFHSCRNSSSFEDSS
Serine/threonine-protein kinase Sgk2 (Homo sapiens), sequence (Q9HBY8 whole entry, the tested form may be a part): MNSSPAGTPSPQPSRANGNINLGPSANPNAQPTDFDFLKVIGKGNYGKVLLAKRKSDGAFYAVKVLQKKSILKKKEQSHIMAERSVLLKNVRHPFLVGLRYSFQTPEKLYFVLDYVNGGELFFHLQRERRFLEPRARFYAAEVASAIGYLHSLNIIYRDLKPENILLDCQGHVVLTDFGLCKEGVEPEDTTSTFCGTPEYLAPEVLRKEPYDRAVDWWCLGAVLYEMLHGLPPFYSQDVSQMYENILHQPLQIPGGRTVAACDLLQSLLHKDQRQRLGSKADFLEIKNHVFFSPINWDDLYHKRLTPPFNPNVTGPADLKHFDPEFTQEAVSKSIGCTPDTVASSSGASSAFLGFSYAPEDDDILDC

COc1cc(OC)c(Cl)c(N2Cc3cnc(Nc4ccc(F)cc4)nc3N(C3CCN(C(=O)/C=C/CN(C)C)CC3)C2=O)c1Cl
Activity [1]: 100%
Activity [2]: 1.9%
Activity [3]: 87%
Activity [4]: 100%
Activity [5]: 0.6%
Activity [6]: 91%
Activity [7]: 100%
Activity [8]: 100%
Activity [9]: 100%
Activity [10]: 100%
Activity [11]: 83%
Activity [12]: 93%
Activity [13]: 100%
Activity [14]: 100%
Activity [15]: 87%
Activity [16]: 98%
Activity [17]: 2.6%
Activity [18]: 100%
Activity [19]: 100%
Activity [20]: 100%
Activity [21]: 100%
